Results: ChEMBL document CHEMBL3525913, “Metabolism-dependent inhibition of CYP3A4 by lapatinib: evidence for formation of a metabolic intermediate complex with a nitroso/oxime metabolite formed via a nitrone intermediate” (Drug Metab Dispos, 2013)

Key:
Liver microsome = experiment: Drug level in human liver microsomes treated with lapatinib at 50 uM by LC/MS/MS analysis; format: ADME
Procedure, shortened: (§1)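 Lapatinib 50 μM (added in DMSO) incubated 30 min at 37°C in 100 mM potassium phosphate pH 7.4 with HLM 1 mg/mL or recombinant CYP3A4+b5 / CYP3A5+b5 100 pmol/mL. Reaction started with NADPH 1 mM. Protein re-isolated by ultracentrifugation (100,000 x g, 4°C, 60 min), washed (KCl/EDTA), resuspended in phosphate buffer, ±2 mM ferricyanide 10 min 37°C, quenched with acetonitrile, then high-resolution LC/MS profiling.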

[1] = Retention time of the compound by LC/MS/MS analysis relative to lapatinib; format: physicochemical
Procedure, shortened: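 Phenyl UPLC column (1.7 μm, 2.1 x 100 mm), 0.1% formic acid in water/acetonitrile, 0.4 mL/min. Gradient: 10% organic for 1 min, to 90% over 13 min, held 0.5 min. Detection by accurate-mass MS. Retention times expressed relative to lapatinib.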

Cytochrome P450 3A4 = Cytochrome P450 3A4 (Homo sapiens, UniProt P08684); experiment: Activity of recombinant CYP3A4 (unknown origin) assessed as compound formation treated with lapatinib at 50 uM by LC/MS/MS analysis; format: ADME; conditions: recombinant enzyme; procedure, shortened: as §1
Cytochrome P450 3A5 = Cytochrome P450 3A5 (Homo sapiens, UniProt P20815); experiment: Activity of recombinant CYP3A5 (unknown origin) assessed as compound formation treated with lapatinib at 50 uM by LC/MS/MS analysis; format: ADME; conditions: recombinant enzyme; procedure, shortened: as §1
Cytochrome P450 3A5, sequence (P20815 whole entry): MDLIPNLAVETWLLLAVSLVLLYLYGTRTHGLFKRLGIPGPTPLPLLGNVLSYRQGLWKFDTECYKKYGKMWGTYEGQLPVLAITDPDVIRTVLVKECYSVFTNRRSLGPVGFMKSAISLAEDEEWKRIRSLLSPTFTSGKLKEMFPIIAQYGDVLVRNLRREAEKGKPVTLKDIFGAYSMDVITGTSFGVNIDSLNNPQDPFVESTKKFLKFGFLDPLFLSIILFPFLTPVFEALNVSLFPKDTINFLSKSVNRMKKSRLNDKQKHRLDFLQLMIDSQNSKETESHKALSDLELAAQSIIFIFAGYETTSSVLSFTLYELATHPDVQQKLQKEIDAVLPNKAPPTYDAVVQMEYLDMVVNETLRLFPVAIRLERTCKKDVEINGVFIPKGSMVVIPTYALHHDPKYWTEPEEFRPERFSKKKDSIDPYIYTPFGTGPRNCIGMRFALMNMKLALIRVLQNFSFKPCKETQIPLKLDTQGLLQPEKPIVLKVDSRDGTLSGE

Cytochrome P450 3A4, sequence (P08684 whole entry): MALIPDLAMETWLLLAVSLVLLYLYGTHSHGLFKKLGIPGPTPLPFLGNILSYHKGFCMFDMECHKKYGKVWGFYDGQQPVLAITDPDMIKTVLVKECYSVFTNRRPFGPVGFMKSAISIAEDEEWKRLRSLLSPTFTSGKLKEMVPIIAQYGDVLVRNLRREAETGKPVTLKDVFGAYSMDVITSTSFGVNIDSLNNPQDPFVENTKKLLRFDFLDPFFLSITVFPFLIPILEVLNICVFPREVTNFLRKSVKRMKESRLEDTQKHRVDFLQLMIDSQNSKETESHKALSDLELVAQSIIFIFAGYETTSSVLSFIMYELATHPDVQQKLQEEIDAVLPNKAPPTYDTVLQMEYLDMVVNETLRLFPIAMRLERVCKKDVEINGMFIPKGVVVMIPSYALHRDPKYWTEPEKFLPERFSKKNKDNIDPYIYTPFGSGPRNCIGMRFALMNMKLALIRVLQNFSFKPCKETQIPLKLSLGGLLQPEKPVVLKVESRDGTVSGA

| Drug metabolism (Liver microsome) | Ratio [1] | Drug metabolism (Cytochrome P450 3A4) | Drug metabolism (Cytochrome P450 3A5) | Structure (SMILES) |
| --- | --- | --- | --- | --- |
| metabolite_detected | 1.14 | metabolite_detected | metabolite_detected | CS(=O)(=O)CCN(O)Cc1ccc(-c2ccc3ncnc(Nc4ccc(OCc5cccc(F)c5)c(Cl)c4)c3c2)o1 |
| metabolite_detected | 0.5 | metabolite_detected | metabolite_detected | CS(=O)(=O)CCNCc1ccc(-c2ccc3ncnc(Nc4ccc(O)c(Cl)c4)c3c2)o1 |
| metabolite_detected | 0.78 | metabolite_detected | metabolite_detected | CS(=O)(=O)CCNC(O)c1ccc(-c2ccc3ncnc(Nc4ccc(O)c(Cl)c4)c3c2)o1 (stereo unspecified) |
| metabolite_detected | 1.21 | metabolite_detected | metabolite_detected | O=Cc1ccc(-c2ccc3ncnc(Nc4ccc(OCc5cccc(F)c5)c(Cl)c4)c3c2)o1 |
